Results taken from ChEMBL document CHEMBL1821664, “Sulfonamides as a new scaffold for hypoxia inducible factor pathway inhibitors” (Bioorg Med Chem Lett, 2011).
Activity calls are given as the source filed them. The calls are words filed in the database; no cut-off is given here.

What was measured:
[1] = molecular target: T1, Hypoxia inducible factors; HIF-1-alpha, HIF-2-alpha (Homo sapiens, UniProt Q16665+Q99814); assay: Inhibition of hypoxia-induced HIF1 activation in human LN229 cells expressing VEGF reporter gene assessed as VEGF expression at 10 uM after 24 hrs incubation under hypoxia condition by luciferase reporter assay; type: cell-based
Procedure, shortened: (§1)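 LN229 cells stably carrying a VEGF promoter-luciferase construct, pre-treated 1 h in normoxia with compound at 10 µM final, then 24 h in normoxia or hypoxia; luciferase measured in cell extracts; triplicate means ± SD.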

[2] = molecular target: T1, Hypoxia inducible factors; HIF-1-alpha, HIF-2-alpha; assay: Inhibition of hypoxia-induced HIF1 activation in human LN229 cells expressing HRE-AP reporter gene preincubated for 1 hr under normoxia condition followed by 24 hrs incubation under hypoxia condition by HRE-luciferase reporter assay; type: cell-based
Procedure, shortened: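 HRE-luciferase dose-response: cells pre-treated 1 h, then 24 h hypoxia; luciferase measured in cell extracts; each compound run 5–21 times on separate days, in triplicate. IC50 obtained from a four-parameter logistic fit using a nonlinear mixed-effects model.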

[3] = molecular target: T1, Hypoxia inducible factors; HIF-1-alpha, HIF-2-alpha; assay: Inhibition of hypoxia-induced HIF1 activation in human LN229 cells expressing HRE-AP reporter gene at 10 uM preincubated for 1 hr under normoxia condition followed by 24 hrs incubation under hypoxia condition by HRE-luciferase reporter assay relative to control; values are per cent of control
[4] = molecular target: T1, Hypoxia inducible factors; HIF-1-alpha, HIF-2-alpha; assay: Inhibition of hypoxia-induced HIF1 activation in human LN229 cells expressing HRE-AP reporter gene at 2.5 uM preincubated for 1 hr under normoxia condition followed by 24 hrs incubation under hypoxia condition by HRE-luciferase reporter assay relative to control; values are per cent of control
[5] = molecular target: T1, Hypoxia inducible factors; HIF-1-alpha, HIF-2-alpha; assay: Inhibition of hypoxia-induced HIF1 activation in human LN229 cells expressing HRE-AP reporter gene at 5 uM preincubated for 1 hr under normoxia condition followed by 24 hrs incubation under hypoxia condition by HRE-luciferase reporter assay relative to control; values are per cent of control
[6] = molecular target: T1, Hypoxia inducible factors; HIF-1-alpha, HIF-2-alpha; assay: (§2) Inhibition of hypoxia-induced HIF1 activation in human LN229 cells expressing VEGF reporter gene assessed as VEGF expression at 10 uM preincubated for 1 hr under normoxia condition followed by 24 hrs incubation under hypoxia condition by luciferase reporter assay; type: cell-based; procedure, shortened: as §1
[7] = molecular target: T1, Hypoxia inducible factors; HIF-1-alpha, HIF-2-alpha; assay: Inhibition of HIF1alpha expression in human LN229 cells assessed as reduction of HIF-1alpha accumulation at 100 nM preincubated for 1 hr under normoxia condition followed by 24 hrs incubation under hypoxia condition by Western blotting; type: functional, cell-based; details: LN-229
[8] = molecular target: T1, Hypoxia inducible factors; HIF-1-alpha, HIF-2-alpha; assay: Inhibition of HIF1alpha expression in human LN229 cells assessed as reduction of HIF-1alpha accumulation at <10 uM preincubated for 1 hr under normoxia condition followed by 24 hrs incubation under hypoxia condition by Western blotting; type: functional, cell-based; details: LN-229
[9] = molecular target: T1, Hypoxia inducible factors; HIF-1-alpha, HIF-2-alpha; assay: Inhibition of HIF1alpha expression in human LN229 cells assessed as reduction of HIF-1alpha accumulation at 20 uM preincubated for 1 hr under normoxia condition followed by 24 hrs incubation under hypoxia condition by Western blotting; type: functional, cell-based; details: LN-229
Procedure, shortened: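 LN229 glioma cells were pre-treated for 1 h with compound at 20 µM final, then incubated under normoxia or hypoxia for 24 h. HIF-1α accumulation was read by Western blot, with HIF-1α and actin immunoblotted.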

[10] = molecular target: T1, Hypoxia inducible factors; HIF-1-alpha, HIF-2-alpha; assay: as §2, with “HRE-AP” for “VEGF”, “HRE remaining activity” for “VEGF expression”, “alkaline phosphatase” for “luciferase”, “assay relative to control” for “assay”; type: cell-based
Procedure, shortened: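 LN229-HRE-AP cells pre-treated 1 h with compound or vehicle (1% DMSO), then 24 h in 1% O2 hypoxia incubator; cells lysed and alkaline phosphatase activity measured. Hits were compounds reducing hypoxic AP induction >50%; single assay.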

| Compound | inhibition [1] | IC50 [2] | residual activity [3] | residual activity [4] | residual activity [5] | inhibition [6] | inhibition [7] | inhibition [8] | inhibition [9] | Activity [10] |
| --- | --- | --- | --- | --- | --- | --- | --- | --- | --- | --- |
| CC1(C)C=Cc2cc(CN(Cc3ccccc3)S(=O)(=O)c3ccc(Br)cc3OC(F)(F)F)ccc2O1 | inactive | 508 nM | 1% | 15% | 2% | Active | – | – | – | – |
| CC(C)CN(Cc1ccc2c(c1)C=CC(C)(C)O2)S(=O)(=O)c1cccc2ccccc12 | inactive | 656 nM | 4% | 6% | 4% | Active | – | – | – | – |
| CC(C)C[C@H](NC(=O)[C@H](Cc1ccccc1)NC(=O)c1cnccn1)B(O)O | – | – | – | – | – | – | Active | – | – | – |
| COc1ccc(S(=O)(=O)N(Cc2ccc3c(c2)C=CC(C)(C)O3)c2ccccc2)cc1OC | inactive | 593 nM | 1% | 18% | 2% | Active | – | inactive | Active | 28.9% |
| CC(C)CN(Cc1ccc2c(c1)C=CC(C)(C)O2)S(=O)(=O)c1cc(Cl)ccc1Cl | inactive | 731 nM | 1% | 23% | 5% | Active | – | – | – | – |

Continued, in another order:

| inhibition [1] | IC50 [2] | residual activity [3] | residual activity [4] | residual activity [5] | inhibition [6] | inhibition [7] | Compound | inhibition [8] | inhibition [9] | Activity [10] |
| --- | --- | --- | --- | --- | --- | --- | --- | --- | --- | --- |
| inactive | 672 nM | 1% | 21% | 6% | Active | – | COc1ccc(S(=O)(=O)N(Cc2ccc3c(c2)C=CC(C)(C)O3)CC(C)C)cc1OC | – | – | – |
| inactive | 1270 nM | 1% | 24% | 5% | Active | – | COc1ccc(S(=O)(=O)N(Cc2ccc3c(c2)C=CC(C)(C)O3)C2CCCCC2)c(OC)c1 | – | – | – |
| inactive | 532 nM | 1% | 13% | 3% | Active | – | CC(C)CN(Cc1ccc2c(c1)C=CC(C)(C)O2)S(=O)(=O)c1ccc([N+](=O)[O-])cc1 | – | – | – |
